{"source": "ChEMBL document CHEMBL2203081", "about": "(Bioorg Med Chem Lett, 2012)", "key": {"[1]": {"molecular_target": "Serine/threonine-protein kinase TBK1 (Homo sapiens) (UniProt Q9UHD2)", "assay": "Inhibition of TBK1 assessed as residual activity at 10 uM relative to control"}, "[2]": {"molecular_target": "Casein kinase I isoform gamma-2 (Homo sapiens) (UniProt P78368)", "sequence (P78368 whole entry, looked up, canonical isoform)": "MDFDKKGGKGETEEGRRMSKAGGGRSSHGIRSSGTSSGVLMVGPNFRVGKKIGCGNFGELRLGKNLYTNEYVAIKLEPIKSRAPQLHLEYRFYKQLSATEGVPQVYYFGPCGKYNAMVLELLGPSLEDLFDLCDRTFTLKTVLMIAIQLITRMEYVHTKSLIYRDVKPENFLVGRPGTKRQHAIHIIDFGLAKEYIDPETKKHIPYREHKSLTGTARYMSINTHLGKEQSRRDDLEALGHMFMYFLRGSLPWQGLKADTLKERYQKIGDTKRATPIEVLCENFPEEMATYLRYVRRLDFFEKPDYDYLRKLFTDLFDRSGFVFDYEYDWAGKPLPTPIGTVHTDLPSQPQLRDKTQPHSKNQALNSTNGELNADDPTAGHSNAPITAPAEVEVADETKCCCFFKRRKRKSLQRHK", "assay": "Inhibition of CSNK1G2 assessed as residual activity at 10 uM relative to control", "outline": "(§1)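 Competition kinase-binding assay (KINOMEscan) across a non-redundant panel of 329 kinases beyond the radiometric panel; residual binding expressed relative to control.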"}, "[3]": {"molecular_target": "Casein kinase I isoform alpha (Homo sapiens) (UniProt P48729)", "sequence (P48729 2-337 limits assumed)": "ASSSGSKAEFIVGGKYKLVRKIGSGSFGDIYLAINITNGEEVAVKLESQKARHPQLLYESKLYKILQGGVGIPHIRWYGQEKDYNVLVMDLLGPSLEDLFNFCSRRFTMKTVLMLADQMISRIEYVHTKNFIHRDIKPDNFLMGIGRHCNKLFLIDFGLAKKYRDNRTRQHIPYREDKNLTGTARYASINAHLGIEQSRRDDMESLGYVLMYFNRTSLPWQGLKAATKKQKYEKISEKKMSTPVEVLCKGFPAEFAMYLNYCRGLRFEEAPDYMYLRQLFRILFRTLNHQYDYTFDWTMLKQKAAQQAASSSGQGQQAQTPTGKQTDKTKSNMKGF", "assay": "Inhibition of CSNK1A1 assessed as residual activity at 10 uM relative to control", "outline": "as §1"}, "[4]": {"molecular_target": "Macrophage colony-stimulating factor 1 receptor (Homo sapiens) (UniProt P07333)", "assay": "Inhibition of CSF1R assessed as residual activity at 10 uM relative to control", "outline": "as §1"}, "[5]": {"molecular_target": "T1, Serine/threonine-protein kinase STK11 (Homo sapiens) (UniProt Q15831)", "T1 sequence (whole entry)": "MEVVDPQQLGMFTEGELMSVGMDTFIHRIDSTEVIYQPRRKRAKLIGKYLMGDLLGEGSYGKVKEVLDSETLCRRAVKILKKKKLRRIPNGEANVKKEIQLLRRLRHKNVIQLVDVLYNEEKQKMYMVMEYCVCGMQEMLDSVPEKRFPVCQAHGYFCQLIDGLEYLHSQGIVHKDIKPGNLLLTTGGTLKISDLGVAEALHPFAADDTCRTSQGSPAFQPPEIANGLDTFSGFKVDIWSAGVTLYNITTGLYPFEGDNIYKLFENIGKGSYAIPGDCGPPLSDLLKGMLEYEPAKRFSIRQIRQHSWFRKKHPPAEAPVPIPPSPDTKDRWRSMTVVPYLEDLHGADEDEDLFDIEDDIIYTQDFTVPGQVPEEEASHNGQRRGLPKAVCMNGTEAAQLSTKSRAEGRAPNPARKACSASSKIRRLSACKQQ", "assay": "Inhibition of LKB1 assessed as residual activity at 1 uM"}, "[6]": {"molecular_target": "T1, Serine/threonine-protein kinase STK11 (Homo sapiens)", "assay": "Inhibition of LKB1 assessed as residual activity at 10 uM relative to control"}, "[7]": {"molecular_target": "Serine/threonine-protein kinase RIO2 (Homo sapiens) (UniProt Q9BVS4)", "sequence (Q9BVS4 whole entry, looked up)": "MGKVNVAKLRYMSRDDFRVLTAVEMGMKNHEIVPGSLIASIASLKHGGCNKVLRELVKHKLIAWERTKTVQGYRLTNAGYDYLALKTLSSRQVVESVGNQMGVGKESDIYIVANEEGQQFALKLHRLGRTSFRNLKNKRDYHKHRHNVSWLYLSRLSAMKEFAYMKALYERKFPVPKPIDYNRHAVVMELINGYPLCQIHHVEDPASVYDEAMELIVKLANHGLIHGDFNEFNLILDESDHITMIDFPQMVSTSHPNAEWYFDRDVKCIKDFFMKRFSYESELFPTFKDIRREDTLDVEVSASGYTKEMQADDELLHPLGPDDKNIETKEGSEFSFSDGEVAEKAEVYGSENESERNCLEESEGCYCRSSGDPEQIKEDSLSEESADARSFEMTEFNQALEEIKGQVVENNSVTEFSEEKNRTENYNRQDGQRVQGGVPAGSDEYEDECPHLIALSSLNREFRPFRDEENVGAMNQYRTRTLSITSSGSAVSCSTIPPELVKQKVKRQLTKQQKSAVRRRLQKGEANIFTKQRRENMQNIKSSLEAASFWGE", "assay": "Inhibition of RIOK2 assessed as residual activity at 10 uM relative to control"}, "[8]": {"molecular_target": "Casein kinase I isoform delta (Homo sapiens) (UniProt P48730)", "assay": "Inhibition of CK1d assessed as residual activity at 1 uM", "outline": "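Radioactivity-based enzymatic assay against a panel of 131 kinases (Dundee profiling). Activity remaining was measured with compound present at the stated concentration.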"}, "[9]": {"molecular_target": "T2, Mitogen-activated protein kinase kinase kinase 7 (Homo sapiens) (UniProt O43318)", "T2 sequence (whole entry)": "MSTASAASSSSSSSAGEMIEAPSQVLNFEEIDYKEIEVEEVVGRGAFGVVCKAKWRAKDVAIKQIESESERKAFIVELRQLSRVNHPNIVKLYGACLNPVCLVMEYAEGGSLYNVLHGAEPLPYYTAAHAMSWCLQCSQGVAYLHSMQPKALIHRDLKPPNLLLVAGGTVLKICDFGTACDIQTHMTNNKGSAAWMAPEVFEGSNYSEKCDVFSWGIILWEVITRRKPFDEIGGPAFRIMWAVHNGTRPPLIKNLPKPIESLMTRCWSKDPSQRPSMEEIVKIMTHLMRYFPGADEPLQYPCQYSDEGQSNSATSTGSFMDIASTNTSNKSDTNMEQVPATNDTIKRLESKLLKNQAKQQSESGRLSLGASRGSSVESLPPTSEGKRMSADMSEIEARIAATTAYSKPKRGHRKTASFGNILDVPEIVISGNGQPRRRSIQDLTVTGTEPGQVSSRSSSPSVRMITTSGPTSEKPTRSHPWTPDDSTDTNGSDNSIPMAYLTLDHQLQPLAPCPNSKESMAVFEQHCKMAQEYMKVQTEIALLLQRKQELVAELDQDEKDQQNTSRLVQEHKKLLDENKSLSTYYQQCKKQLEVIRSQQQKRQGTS", "assay": "Inhibition of TAK1 assessed as residual activity at 10 uM"}, "[10]": {"molecular_target": "Serine/threonine-protein kinase pim-1 (Homo sapiens) (UniProt P11309)", "sequence (P11309 whole entry, looked up)": "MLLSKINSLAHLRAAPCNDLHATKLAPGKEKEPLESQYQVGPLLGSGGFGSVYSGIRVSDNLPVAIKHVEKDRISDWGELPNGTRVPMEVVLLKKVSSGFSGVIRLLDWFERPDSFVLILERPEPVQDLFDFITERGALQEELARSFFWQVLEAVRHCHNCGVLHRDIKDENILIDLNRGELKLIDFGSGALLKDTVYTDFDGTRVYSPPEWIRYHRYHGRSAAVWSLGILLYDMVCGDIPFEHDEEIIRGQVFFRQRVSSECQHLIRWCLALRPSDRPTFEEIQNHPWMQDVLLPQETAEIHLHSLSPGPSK", "assay": "Inhibition of PIM1 assessed as residual activity at 10 uM"}, "[11]": {"molecular_target": "Mitogen-activated protein kinase 14 (Homo sapiens) (UniProt Q16539)", "assay": "Inhibition of p38a MAPK assessed as residual activity at 10 uM"}, "[12]": {"molecular_target": "Insulin-like growth factor 1 receptor (Homo sapiens) (UniProt P08069)", "sequence (P08069 31-736 limits assumed)": "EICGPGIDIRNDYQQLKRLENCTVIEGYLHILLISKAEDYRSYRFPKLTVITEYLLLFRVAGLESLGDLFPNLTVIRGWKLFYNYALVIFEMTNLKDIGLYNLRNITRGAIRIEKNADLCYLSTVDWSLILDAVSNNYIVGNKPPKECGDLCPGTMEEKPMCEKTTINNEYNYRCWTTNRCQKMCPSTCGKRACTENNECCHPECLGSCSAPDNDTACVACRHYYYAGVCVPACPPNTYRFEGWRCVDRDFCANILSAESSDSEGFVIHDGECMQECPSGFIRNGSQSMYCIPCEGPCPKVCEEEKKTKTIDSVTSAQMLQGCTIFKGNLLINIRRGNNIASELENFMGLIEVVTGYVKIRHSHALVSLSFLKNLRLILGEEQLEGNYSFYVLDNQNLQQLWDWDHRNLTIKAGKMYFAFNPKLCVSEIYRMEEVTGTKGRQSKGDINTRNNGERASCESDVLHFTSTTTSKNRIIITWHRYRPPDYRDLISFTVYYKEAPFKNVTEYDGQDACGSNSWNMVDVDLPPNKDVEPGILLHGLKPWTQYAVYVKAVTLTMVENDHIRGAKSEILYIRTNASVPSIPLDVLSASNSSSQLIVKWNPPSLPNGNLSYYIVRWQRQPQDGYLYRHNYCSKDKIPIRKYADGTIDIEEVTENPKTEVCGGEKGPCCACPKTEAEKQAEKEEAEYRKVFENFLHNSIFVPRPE", "sequence (P08069 741-1367 limits assumed)": "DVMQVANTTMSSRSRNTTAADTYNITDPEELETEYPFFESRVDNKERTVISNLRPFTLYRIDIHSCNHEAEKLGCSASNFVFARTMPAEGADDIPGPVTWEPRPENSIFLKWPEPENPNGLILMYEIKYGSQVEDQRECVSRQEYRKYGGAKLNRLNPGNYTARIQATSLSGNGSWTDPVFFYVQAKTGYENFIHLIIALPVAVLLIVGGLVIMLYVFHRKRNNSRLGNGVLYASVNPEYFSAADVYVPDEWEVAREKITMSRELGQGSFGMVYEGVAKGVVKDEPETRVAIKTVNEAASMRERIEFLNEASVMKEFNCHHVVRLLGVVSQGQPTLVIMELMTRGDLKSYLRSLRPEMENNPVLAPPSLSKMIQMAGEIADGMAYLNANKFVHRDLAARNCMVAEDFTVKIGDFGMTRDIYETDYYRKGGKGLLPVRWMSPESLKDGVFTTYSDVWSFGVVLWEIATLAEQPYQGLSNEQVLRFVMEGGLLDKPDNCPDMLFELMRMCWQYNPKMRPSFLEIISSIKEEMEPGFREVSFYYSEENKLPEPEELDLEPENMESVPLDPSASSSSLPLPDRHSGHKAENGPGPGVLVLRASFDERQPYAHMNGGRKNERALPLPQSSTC", "assay": "Inhibition of IGF-1R assessed as residual activity at 10 uM", "outline": "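Radioactivity-based enzymatic activity assay of the named kinase, run as part of a 131-kinase specificity panel at the National Centre for Protein Kinase Profiling (Dundee). Residual activity was read at the stated single inhibitor concentration.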"}, "[13]": {"molecular_target": "Ephrin type-A receptor 3 (Homo sapiens) (UniProt P29320)", "sequence (P29320 whole entry)": "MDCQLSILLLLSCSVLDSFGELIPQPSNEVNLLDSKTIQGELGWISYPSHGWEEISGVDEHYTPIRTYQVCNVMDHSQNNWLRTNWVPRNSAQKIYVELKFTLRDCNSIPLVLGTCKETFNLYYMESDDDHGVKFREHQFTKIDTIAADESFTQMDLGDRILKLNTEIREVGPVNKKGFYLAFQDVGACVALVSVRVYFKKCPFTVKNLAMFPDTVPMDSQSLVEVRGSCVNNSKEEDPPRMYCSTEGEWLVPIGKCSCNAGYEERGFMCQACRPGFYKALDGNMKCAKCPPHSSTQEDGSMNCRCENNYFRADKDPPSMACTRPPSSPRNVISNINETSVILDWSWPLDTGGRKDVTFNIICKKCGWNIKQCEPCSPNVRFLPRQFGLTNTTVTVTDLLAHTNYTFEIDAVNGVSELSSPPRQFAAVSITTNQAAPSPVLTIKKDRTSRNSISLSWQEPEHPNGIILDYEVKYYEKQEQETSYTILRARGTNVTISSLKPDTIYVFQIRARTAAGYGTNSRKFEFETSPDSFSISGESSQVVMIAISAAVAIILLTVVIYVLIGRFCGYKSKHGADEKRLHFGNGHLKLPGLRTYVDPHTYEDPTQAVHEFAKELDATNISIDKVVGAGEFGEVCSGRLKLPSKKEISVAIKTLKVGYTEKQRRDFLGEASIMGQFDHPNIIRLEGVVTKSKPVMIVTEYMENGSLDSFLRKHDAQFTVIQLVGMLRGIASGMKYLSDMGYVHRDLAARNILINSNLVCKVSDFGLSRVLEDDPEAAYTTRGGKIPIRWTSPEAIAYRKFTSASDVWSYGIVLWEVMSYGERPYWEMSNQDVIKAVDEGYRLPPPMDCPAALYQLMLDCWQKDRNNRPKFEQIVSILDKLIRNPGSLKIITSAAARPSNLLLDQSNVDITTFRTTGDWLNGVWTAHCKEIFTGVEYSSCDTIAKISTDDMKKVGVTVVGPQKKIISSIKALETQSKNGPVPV", "assay": "Inhibition of EPHA3 assessed as residual activity at 10 uM relative to control", "outline": "as §1"}, "[14]": {"molecular_target": "Tyrosine-protein kinase Yes (Homo sapiens) (UniProt P07947)", "sequence (P07947 2-543 limits assumed)": "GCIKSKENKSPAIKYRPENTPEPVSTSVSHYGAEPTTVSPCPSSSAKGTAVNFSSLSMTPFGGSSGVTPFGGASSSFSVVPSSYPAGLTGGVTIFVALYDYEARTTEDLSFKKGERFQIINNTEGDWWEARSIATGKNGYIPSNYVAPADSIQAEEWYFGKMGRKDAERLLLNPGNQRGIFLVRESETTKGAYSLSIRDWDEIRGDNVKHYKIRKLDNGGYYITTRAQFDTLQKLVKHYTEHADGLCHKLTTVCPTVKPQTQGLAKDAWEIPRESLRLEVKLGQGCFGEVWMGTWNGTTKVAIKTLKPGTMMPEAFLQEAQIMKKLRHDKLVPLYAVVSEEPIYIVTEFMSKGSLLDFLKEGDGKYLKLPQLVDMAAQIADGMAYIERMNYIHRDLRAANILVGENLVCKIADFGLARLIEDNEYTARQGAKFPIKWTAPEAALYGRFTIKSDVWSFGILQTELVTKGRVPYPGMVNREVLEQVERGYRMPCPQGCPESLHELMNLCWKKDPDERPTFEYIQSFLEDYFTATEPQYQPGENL", "assay": "Inhibition of YES1 assessed as residual activity at 1 uM"}, "[15]": {"molecular_target": "Cyclin-dependent kinase 17 (Homo sapiens) (UniProt Q00537)", "sequence (Q00537 whole entry, looked up)": "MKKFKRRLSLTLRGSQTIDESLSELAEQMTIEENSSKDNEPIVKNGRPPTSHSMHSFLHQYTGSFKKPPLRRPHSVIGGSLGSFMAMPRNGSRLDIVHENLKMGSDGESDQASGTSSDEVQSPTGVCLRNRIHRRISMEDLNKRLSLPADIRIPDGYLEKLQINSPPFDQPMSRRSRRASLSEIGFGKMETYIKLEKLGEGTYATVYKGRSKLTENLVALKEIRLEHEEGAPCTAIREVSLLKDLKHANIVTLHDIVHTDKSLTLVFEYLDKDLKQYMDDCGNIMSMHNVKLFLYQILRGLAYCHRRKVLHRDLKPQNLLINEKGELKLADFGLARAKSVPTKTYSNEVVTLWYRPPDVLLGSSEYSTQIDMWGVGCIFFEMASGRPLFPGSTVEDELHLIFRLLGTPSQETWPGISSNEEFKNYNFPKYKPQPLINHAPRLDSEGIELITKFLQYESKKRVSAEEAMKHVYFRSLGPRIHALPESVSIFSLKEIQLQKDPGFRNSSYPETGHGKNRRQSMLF", "assay": "Inhibition of PCTK2 assessed as residual activity at 10 uM relative to control"}, "[16]": {"molecular_target": "Ribosomal protein S6 kinase beta-1 (Homo sapiens) (UniProt P23443)", "assay": "Inhibition of S6K1 assessed as residual activity at 1 uM"}}}
{"compound": "O=C(Nc1cccnc1)c1cc(-c2ccnc(F)c2)ccc1OCc1ccccc1", "values": [{"measurement": "Activity", "setting": "[1]", "result": 68, "unit": "%"}, {"measurement": "Activity", "setting": "[2]", "result": 27, "unit": "%"}, {"measurement": "Activity", "setting": "[3]", "result": 60, "unit": "%"}, {"measurement": "Activity", "setting": "[4]", "result": 68, "unit": "%"}, {"measurement": "Activity", "setting": "[5]", "result": 97, "unit": "%"}, {"measurement": "Activity", "setting": "[6]", "result": 71, "unit": "%"}, {"measurement": "Activity", "setting": "[7]", "result": 41, "unit": "%"}, {"measurement": "Activity", "setting": "[8]", "result": 107, "unit": "%"}, {"measurement": "Activity", "setting": "[9]", "result": 101, "unit": "%"}, {"measurement": "Activity", "setting": "[10]", "result": 109, "unit": "%"}, {"measurement": "Activity", "setting": "[11]", "result": 102, "unit": "%"}, {"measurement": "Activity", "setting": "[12]", "result": 117, "unit": "%"}, {"measurement": "Activity", "setting": "[13]", "result": 61, "unit": "%"}, {"measurement": "Activity", "setting": "[14]", "result": 120, "unit": "%"}, {"measurement": "Activity", "setting": "[15]", "result": 75, "unit": "%"}, {"measurement": "Activity", "setting": "[16]", "result": 101, "unit": "%"}]}
